Platelet DG rel – platelet dense granule release activity; 300,000 tested, 0.22% active; inhibition, %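 (compounds screened at 7.5 µM in platelet-rich plasma)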; AID 1663; human platelet-rich plasma, SFLLRN dense granule ATP release, luminescence;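 active = mean replicate score, as percent of positive control, at or above 50; inconclusive = mean below 50 but at least one replicate at or above 50; inactive = mean and every replicate below 50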
Myeloid diff MLP – myeloid differentiation induction | AID 624256 | 360,000 tested, 1% active | ER-HoxA9 myeloid progenitors, lysozyme-GFP differentiation, flow cytometry | calls only at 10 µM;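 active = normalized GFP-positive differentiation at or above the plate's own cutoff, the solvent-only control mean plus 3 SD; inconclusive = no clear call, values can overlap the other calls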;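 note: cells exposed to compound for four days before flow analysis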
VLA-4 inh – inhibition in a human VLA-4 binding assay. P13612. 330,000 tested, 0.2% active. VLA-4 expressing cells, ligand binding flow cytometry. inhibition, % (about 7 µM as worked out from the volumes in the protocol); in the data active = inhibition above about 50%
SENP1 inh – inhibitors of human SENP1 SUMO protease catalytic domain; Q9P0U3; recombinant SENP1 catalytic domain, CyPet-SUMO1-YPet FRET cleavage; inhibition, % at 10 µM; 360,000 tested, 0.21% active; AID 624204;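 active = inhibition at least 30% at 10 µM, raw YFP signal under a set limit, fluorescence ratio 0.5 to 1.5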;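 note: 0% = enzyme with DMSO and 100% = no enzyme wells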
Target sequence (Q9P0U3 419-644 limits assumed): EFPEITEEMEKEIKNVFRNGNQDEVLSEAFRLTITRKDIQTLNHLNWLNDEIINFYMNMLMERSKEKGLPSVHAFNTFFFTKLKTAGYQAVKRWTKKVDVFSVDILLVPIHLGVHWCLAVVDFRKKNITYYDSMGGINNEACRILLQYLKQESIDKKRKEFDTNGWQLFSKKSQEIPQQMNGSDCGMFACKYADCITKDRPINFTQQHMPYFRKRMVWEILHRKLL
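Test system: human SENP1 catalytic domain; medium: Tris pH 8 buffer plus EDTA, NaCl, BME, BSA, NP40, catalase; incubation: 50 min reaction at room temperature; technique: FRET, CFP and YFP emission; controls: no-enzyme low control and enzyme-plus-DMSO high control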
Myeloid diff CP1 – promotes myeloid progenitor differentiation; calls only; 2,300 tested, 2% active; shares compounds with Myeloid diff MLP; ER-HoxA9 myeloid progenitors, GFP/Mac1 double-positive flow;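 active = share of green or green-and-red cells above 9 and 9% in run 1 or 4 and 3% in run 2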
GFP autofluor – flagged as fluorescent in myeloid differentiation counter-screen. shares compounds with Myeloid diff MLP. fluorescence response, % (concentration not given with the values). 2,300 tested, 7.4% active. ER-HoxA9 myeloid progenitors, no estrogen, GFP autofluorescence flow cytometry; vehicle wells 0%, positive control 100%;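 active = over 5% cells positive for green fluorescent reporter, or over 2% positive for both it and APC stain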;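 note: range taken on the double positive population between DMSO and positive control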
Numbers without * were called inactive; i = inactive; ? = inconclusive; . = no result given; + = active, no number. Compounds with a hit are over-represented: about 1.5% of the library has one in this group of screens.

SMILES	Platelet DG rel	Myeloid diff MLP	VLA-4 inh	SENP1 inh	Myeloid diff CP1	GFP autofluor
O=C(NCCc1ccccc1)C1CCCN1C(=O)Nc1ccccc1 (stereo not given)	7	i	-2	-1	.	.
CC(=O)Nc1sc2c(c1-c1nc3ccccc3s1)CN(C(C)C)CC2	.	?	-251	-33	.	.
N/C(=N\OC(=O)c1ccc(=O)n(Cc2ccccc2)c1)c1ccccn1	1	i	-6	1	.	.
CC(C)C(=O)N(Nc1nc2ccccc2s1)C(=O)C(C)C	-5	+	-16	2	i	0
O=C(NCCCCc1ccccc1)C12CN(Cc3ccccc3)CC1C(c1ccc([N+](=O)[O-])cc1)=NO2 (stereo not given)	-7	+	27	2	i	0
CN(C(=O)C(C)(C)C)[C@H]1C[C@H]2c3[nH]c4ccccc4c3CCN2C(=O)[C@H]1CO	.	i	.	-64	i	2
CCC/C=C1/CCCOC(C(=O)NCc2ccc(C)o2)(C(F)(F)F)C1 (stereo not given)	.	+	-7	-1	i	0

Compound activity: PubChem BioAssay, several laboratories
